This is an account of results in ChEMBL document CHEMBL1140039, “Aglycone exploration of C-arylglucoside inhibitors of renal sodium-dependent glucose transporter SGLT2” (Bioorg Med Chem Lett, 2008).

Molecules are shown by their SMILES.

Series [1] is filed under the species Homo sapiens. In words: Selectivity for human SGLT2 over human SGLT1 expressed in Xenopus oocyte.
In series [2] the target is T1, Sodium/glucose cotransporter 2 (Homo sapiens, UniProt P31639).
T1 sequence (P31639 whole entry): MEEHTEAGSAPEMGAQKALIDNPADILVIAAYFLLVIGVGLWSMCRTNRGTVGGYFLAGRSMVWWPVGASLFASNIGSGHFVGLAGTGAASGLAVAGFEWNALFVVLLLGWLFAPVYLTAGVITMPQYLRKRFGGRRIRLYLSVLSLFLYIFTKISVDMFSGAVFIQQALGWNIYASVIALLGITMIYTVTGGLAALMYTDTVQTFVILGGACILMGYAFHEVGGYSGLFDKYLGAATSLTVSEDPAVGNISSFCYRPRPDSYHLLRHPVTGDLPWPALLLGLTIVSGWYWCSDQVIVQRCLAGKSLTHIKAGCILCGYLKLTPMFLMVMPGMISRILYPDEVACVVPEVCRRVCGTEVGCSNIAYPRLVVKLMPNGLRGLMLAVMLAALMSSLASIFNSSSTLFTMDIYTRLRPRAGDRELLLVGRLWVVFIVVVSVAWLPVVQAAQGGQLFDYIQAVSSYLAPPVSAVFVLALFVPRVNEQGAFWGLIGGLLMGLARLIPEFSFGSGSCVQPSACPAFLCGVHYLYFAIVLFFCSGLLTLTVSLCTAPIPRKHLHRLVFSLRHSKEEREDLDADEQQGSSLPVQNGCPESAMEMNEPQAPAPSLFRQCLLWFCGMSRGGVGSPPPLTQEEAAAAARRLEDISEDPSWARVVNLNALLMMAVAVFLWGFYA
In words: Inhibition of human SGLT2 expressed in Xenopus oocyte assessed as [14C]alpha-methyl glucopyranoside uptake.

For series [3], the system named is Mus musculus. Kind of series: Effect on glucose concentration in Swiss Webster mouse urine at 0.3 mg/kg, iv. The note with it: in vivo. Type of series: ADME, organism-based. Set-up: dose 0.3 mg/kg, route intravenous. Summed up: (§1)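 Fasted male rats or mice were anesthetized with i.p. ketamine:xylazine (.001 mL/g), and the bladder was cannulated via an abdominal incision. Drug was given intravenously. Urine was collected over 60 min in 10-min intervals and assayed for glucose concentration.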

Series [4] relates to Liver microsomes. In words: Metabolic stability in Sprague-Dawley rat liver microsomes at 10 uM. On the technique in general: Liver microsomes are a subcellular fraction often used to study metabolism.
The subject of series [5] is Rattus norvegicus. Kind of series: Effect on glucose concentration in Sprague-Dawley rat urine at 1 mg/kg, iv. Type of series: ADME, organism-based. Set-up: dose 1 mg/kg, route intravenous. Particulars: in vivo. Summed up: as §1

As a reminder, the EC50 is the concentration at which the effect is half-maximal. In the case of `Cc1cc(O)c(C(=O)CCc2ccc3occc3c2)c(O[C@@H]2O[C@H](CO)[C@@H](O)[C@H](O)[C@H]2O)c1`, the Selectivity ratio in series [1] turned out to be 4. Also, in series [2], the EC50 worked out at 50 nM.

For `Cc1ccc(Cc2cccc([C@@H]3O[C@H](CO)[C@@H](O)[C@H](O)[C@H]3O)c2)cc1`, the figures for the urinary glucose in series [3] and in series [5] were 600 mg/dL and 230 mg/dL, respectively. For the same compound, in series [4], the Stability entry was “Stable”.
